Screening results: PubChem BioAssay, The Scripps Research Institute Molecular Screening Center
TAAR1 antagonist – human TAAR1 antagonism. AID 624466. CHO RD-HGA16 TAAR1, Fluo-8 calcium fluorescence, antagonist. 360,000 tested, 1.5% active. inhibition, % at 3 µM;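 active = inhibition above a per-plate cutoff, the mean inhibition of test compounds on that plate plus 3 SD, cut at about 49% in these data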;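 note: 0% = DMSO plus EC80 beta-PEA response and 100% = DMSO alone without agonist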
Target sequence (Q96RJ0 whole entry, looked up): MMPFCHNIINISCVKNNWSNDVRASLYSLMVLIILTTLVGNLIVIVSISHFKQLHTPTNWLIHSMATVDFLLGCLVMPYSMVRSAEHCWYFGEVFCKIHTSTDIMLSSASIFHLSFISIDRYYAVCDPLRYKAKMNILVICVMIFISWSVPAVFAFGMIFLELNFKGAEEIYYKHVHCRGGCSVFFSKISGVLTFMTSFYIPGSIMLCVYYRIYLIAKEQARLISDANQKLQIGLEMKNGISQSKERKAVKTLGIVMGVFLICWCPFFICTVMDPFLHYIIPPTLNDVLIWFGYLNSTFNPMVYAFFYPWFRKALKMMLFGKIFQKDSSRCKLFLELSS
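System: CHO RD-HGA16 cells bearing hTAAR1. Reagent: EC80 β-phenethylamine stimulus. Schedule: seeding 17-24 h prior, 75-min 37 °C, 30-min RT dye loading. Signal: Fluo-8 intracellular calcium dye fluorescence, real-time kinetic reads. Read-out: % inhibition from peak post-agonist over basal fluorescence ratio. Benchmarks: vehicle wells and EC80 agonist wells. Replicates: n of 1.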
V1R ag counter – counter-screen for oxytocin receptor agonists: human V1a receptor agonists; P37288; CHO-V1R cells, Fluo-8 calcium fluorescence, agonist mode; 0% DMSO, 100% 3 nM vasopressin; activation, % at 3 µM; 320,000 tested, 0.25% active; AID 2797;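 active = activation above the mean activation of all tested compounds plus 3 SD, per screening run, cut at about 20% in these data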;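 note: signal is peak over basal fluorescence ratio across a 100 second FLIPR read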
TAAR1 agonist – agonists of human TAAR1; CHO RD-HGA16 TAAR1, Fluo-8 calcium fluorescence; vehicle wells 0%, saturating PEA agonist 100%; activation, % at 3 µM; 360,000 tested, 0.99% active; AID 624467;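 active = activation above the mean activation of all test compounds in the run plus 3 SD, cut at about 38% in these data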
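Benchmarks: low control DMSO, high control PEA (EC100); System: CHO RD-HGA16 cells carrying human TAAR1 plus Gα16; Detection: Fluo-8 fluorescence, 5 s baseline then 140 s kinetic read; Schedule: 17-24 h plating, Fluo-8 75 min 37 °C, 30 min RT; Read-out basis: % activation from peak over basal fluorescence ratio, DMSO-to-PEA scaled.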
OXTR agonist – agonists of human oxytocin receptor. CHO-OTR cells, Fluo-8 calcium fluorescence; normalized: DMSO 0%, oxytocin 100%. activation, % at 3 µM. 320,000 tested, 0.32% active. AID 2435;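 active = activation above the mean of all tested compounds plus 3 SD, cutoff set per screening run, cut at about 20% in these data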;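 note: peak over basal fluorescence ratio from a 100 s FLIPR kinetic read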
OXTR potentiator – potentiates the human oxytocin receptor response; P30559; CHO-OTR cells, Fluo-8 calcium fluorescence, potentiator mode; 0% = oxytocin EC15, 100% = EC100; activation, % at 3 µM; 320,000 tested, 0.061% active; AID 2445;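 active = activation above that plate's cutoff, the mean activation of tested compounds plus 3 SD, cut at about 6.6% in these data, passing the limit was not always enough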;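 note: 100% uses oxytocin at 75 nM as the full agonist control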
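System: human OTR in CHO cells / Also added: sub-maximal oxytocin, roughly EC15 / Control set: EC15 oxytocin low, 75 nM oxytocin high / Schedule: 6 min compound pre-incubation at room temperature, 100 s kinetic read / Compound: single-point 3.0 µM / Replication: singlicate / Technique: Fluo-8 calcium dye fluorescence / Read-out basis: % activation of max/min ratio relative to oxytocin controls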
Active calls of the source: *; . = no result shown. A selection: hits, their analogues and other compounds. The true share with any hit is near 2.3%.

SMILES	TAAR1 antagonist	V1R ag counter	TAAR1 agonist	OXTR agonist	OXTR potentiator
O=C(N/N=C/c1cccnc1)c1ccc(NC(=O)C(c2ccccc2)c2ccccc2)cc1	57*	1	8	0	-8
COc1ccc(/C=N/NC(=O)CN(C)C(=O)OCc2ccccc2)cc1OC	-15	1	2	1	1
COc1cc(C(=O)NNC(=O)c2cccc(Cl)c2)ccc1OCC(=O)N1CCOCC1	-13	2	1	0	-1
CCOC(=O)Cc1csc(NC(=O)CSc2ncnc3c2cnn3-c2ccccc2Cl)n1	62*	.	23	.	.
CCOc1ccc(C(=O)NNC(=O)CCNC(=O)c2ccco2)cc1OC	-8	0	4	0	-5
COC(=O)C1CCN(S(=O)(=O)c2cc3c4c(c2)CCN4C(=O)CC3)CC1	-15	.	0	.	.
O=C1C2CCCN2C(=S)N1c1ccc(Cl)cc1 (stereo not drawn)	-5	3	1	5	-6
COC(=O)C[C@H](NC(=O)Cn1cnc2c(SC)nc(N)nc21)C(=O)OC	0	1	2	1	2
Cc1ccc(NC(=O)CSC2=NN3CCCC(=O)N=C3S2)cc1Cl	29	11	42*	13	-10
CC(=O)N1CCN(C(=O)CCC(=O)O)CC1	-7	1	1	-1	2
COc1cccc(-c2c(C(=O)N/N=C/c3ccc(C)o3)nnn2-c2nonc2N)c1	27	4	42*	4	-8
CCOC(=O)C1CCCN(c2nc3c(C)cccn3c(=O)c2/C=C(\C#N)C(=O)NCc2ccco2)C1 (stereo not drawn)	46	-2	52*	-3	-10
CCN(CC)S(=O)(=O)c1ccc(N=Nc2c(N)[nH]c(=O)[nH]c2=O)cc1	0	0	2	1	-3
CN(CC1COc2ccccc2O1)C(=O)c1cccc(S(=O)(=O)N2CCCC2)c1 (stereo not drawn)	-11	1	-3	2	-7
COC(=O)[C@]12CCCCC=C1N(Cc1cccc3ccccc13)C(=O)[C@H](CC(=O)NCc1ccc(OC)c(OC)c1)C2	49*	.	27	.	.
N#Cc1cn(-c2ccccc2)nc1-c1ccc2c(c1)OCCO2	16	0	0	-1	-2
CSCCC(NS(=O)(=O)c1ccc(Cl)cc1)C(=O)OCC(=O)c1c(C)[nH]c2ccccc12 (stereo not drawn)	81*	7	19	4	-11
CN(C)CCNc1nc2sc3c(c2c(=O)n1CCc1ccccc1)CCCCC3	36	4	40*	10	-12
Cc1ccccc1NC(=O)CN1C(=O)NC2(CCc3ccccc32)C1=O (stereo not drawn)	-7	0	1	0	-8
O=C(NCc1ccncc1)[C@@H]1CCCN1C(=O)[C@H]1CCCN1C(=O)c1cccc2ccccc12	-8	.	7	.	.
CCNC(=S)N/N=C/c1ccc(OCC(=O)Nc2ccc(OC)cc2)c(OC)c1	51*	0	17	0	1
COc1cc(N2CCCC2)c(OC)cc1/C=C1/NC(=S)NC1=O	51*	36*	45*	48*	-9
COc1ccc(N(CC(=O)Nc2ccc(S(=O)(=O)N3CCOCC3)cc2)S(=O)(=O)c2ccc(F)cc2)cc1	51*	0	20	1	-6
COC(=O)c1cnc(Nc2nc(C(N)COCc3ccccc3)cs2)nc1C(F)(F)F (stereo not drawn)	-2	.	13	.	.
CCN(CC)c1ccc(/C=C(/C#N)c2nc3ccc(C)cc3[nH]2)c(OC(C)C)c1	73*	50*	41*	69*	-14
SMILES	TAAR1 antagonist	V1R ag counter	TAAR1 agonist	OXTR agonist	OXTR potentiator
CC(=O)Nc1cccc(-c2cc(NC(C)=O)c3ncc(-c4cccc(C(F)(F)F)c4)n3c2)c1	50*	.	17	.	.
CCOc1ccc2[nH]c3c(NCCO)ncnc3c2c1	-2	.	4	.	.
C(=C\c1ccccc1)/C=N/n1cnnc1	-9	0	24	1	0
COC(=O)Cn1c(=NC(=O)c2cc(OC)cc(OC)c2)sc2cc(OC)ccc21	4	0	6	-1	3
O=C(c1cnc(N2CCN(c3ccccn3)CC2)c2ccccc12)N1CCN(c2cccc(Cl)c2)CC1	60*	4	11	2	-8
CC(C)(C)OC(=O)CNC(=O)c1[nH]cnc1C(=O)Nc1ccc(CNC(=O)OC(C)(C)C)cc1	59*	2	27	-2	-12
O=C(CCCN1C(=O)/C(=C\c2cccs2)SC1=S)Nc1ccccn1	-4	-1	5	-1	-9
COC(=O)C1=C(C)N(Cc2ccccc2C(F)(F)F)C(=NCc2ccc(OC)cc2)NC1c1cccc(F)c1 (stereo not drawn)	5	.	14	.	.
CCOc1ccccc1N1CCN(C(=O)c2cc(S(=O)(=O)N3CCCCC3)ccc2C)CC1	55*	2	28	-2	-8
COc1cc(/C=C/C(O)=C/C(=O)/C=C/c2ccc(O)cc2)ccc1O	81*	21*	45*	22*	-11
CC(C)(Oc1ccc(Br)cc1Cl)C(=O)Nc1ccon1	-13	0	0	-1	-4
Cc1[nH]n(-c2ccccc2)c(=O)c1N=Nc1ccccc1O	36	.	14	.	.
Cn1ncc2c(NCCc3ccccc3)nc(Cl)nc21	43	.	38*	.	.
Cc1ccc(SCc2cc(=O)n3[nH]c(C)nc3n2)cc1	-2	-1	0	0	-14
CCOc1ccc(C(=O)Nc2cc(-c3nc4ccccc4[nH]3)ccc2Cl)cc1[N+](=O)[O-]	53*	0	8	0	-15
CCOc1cc(/C=C2\CCC/C(=C\c3cc(Cl)c(O)c(OCC)c3)C2=O)cc(Cl)c1O	56*	4	6	1	-19
CCn1c(SCC(=O)N2CCCc3ccccc32)nnc1-c1c[nH]c2ccccc12	22	1	5	1	-19
Cc1[nH]c2ccccc2c1/C=N/NC(=O)c1cc(-c2ccccc2)n[nH]1	61*	-1	15	0	-2
CC(C)CCNc1nc(N)c([N+](=O)[O-])c(NCC2CCCO2)n1 (stereo not drawn)	-8	1	39*	2	-9
O=C(/C=C/c1cccc([N+](=O)[O-])c1)Nc1cccc(NC(=O)c2ccco2)c1	26	0	12	-1	-1
O=C(NCCc1ccccc1Cl)[C@@H]1CCCN1C(=O)[C@@H](NS(=O)(=O)c1ccc(F)cc1F)C1CCCCC1	43	.	27	.	.
CCOC(=O)/C(=C/C=C1\Sc2cc(OCC)c(OCC)cc2N1CC)C(C)=O	73*	289*	158*	248*	-16
Oc1ccc(C[C@@H]2CNCCN2CCCCC2CCCCC2)cc1	3	8	43*	9	-11
